Consider 14 molecules from ChEMBL document CHEMBL1144509, “Identification of some novel AHAS inhibitors via molecular docking and virtual screening approach” (Bioorg Med Chem, 2007).

Experiment [1] has as its system Brassica rapa subsp. oleifera. Put plainly: Herbicidal activity against Brassica campestris L assessed as inhibition of rape root growth at 10 ug/ml. It counts as functional. The method, boiled down:
(§1)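 Rape seeds pre-soaked 4 h in distilled water, then set on filter paper in 6-cm dishes wetted with 2 ml test solution, usually 10 seeds per plate, duplicate plates. Germination in the dark for 72 h at 28 (±1) °C. Mean length of 10 roots measured. Percent inhibition calculated against distilled-water controls.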

The subject of experiment [2] is Brassica rapa subsp. oleifera. Nature of the experiment: Herbicidal activity against Brassica campestris L assessed as inhibition of rape root growth at 100 ug/ml. It counts as functional. Put shortly:
as §1

Experiment [3] is described as follows: Inhibition of Arabidopsis thaliana AHAS. Put shortly:
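Purified recombinant plant AHAS. Colorimetric assay in 50 mM potassium phosphate pH 7.0 with 50 mM pyruvate, 1 mM thiamine diphosphate, 10 mM MgCl2 and 10 µM FAD, compounds given as emulsions, 30 min at 37 °C. Stopped with 10% H2SO4, then 60 °C for 15 min to convert acetolactate to acetoin. Acetoin developed with 0.5% creatine and 5% α-naphthol for 15 min at 60 °C, read at A525.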

Molecules are shown by their SMILES. Peptide text beside a SMILES is read from it.

Take `O=C(O)Cc1cccc(CC(=O)O)c1`: the inhibition at 10 µg/mL in experiment [1] is 0%. In experiment [2], the inhibition at 100 µg/mL turned out to be 2.6%.

For `O=C(O)C(Cc1c[nH]c2ccccc12)NSc1ccccc1[N+](=O)[O-]` (stereo unspecified), the inhibition at 10 µg/mL in experiment [1] was determined as 60.5%. Affinity in experiment [3] was put at a Ki of 90.7 µM. Further, the inhibition at 100 µg/mL in experiment [2] turned out to be 74.8%.

Regarding `CC(O)C(NC(=O)OCC1c2ccccc2-c2ccccc21)C(=O)O` (stereo unspecified), the inhibition at 10 µg/mL in experiment [1] was found to be 0%. Moreover, the inhibition at 100 µg/mL in experiment [2] was 25.7%.

`N[C@@H](Cc1ccc(O)cc1)C(=O)N[C@@H](Cc1ccccc1)C(=O)O` (H-Tyr-Phe-OH): the inhibition at 10 µg/mL in experiment [1] is 0%. Moreover, in experiment [2], the inhibition at 100 µg/mL turned out to be 0%.

As to `NC(=O)CCC(NC(=O)OCc1ccccc1)C(=O)O` (stereo unspecified), the inhibition at 10 µg/mL in experiment [1] was 0%. Also, the inhibition at 100 µg/mL in experiment [2] was found to be 6.3%.

`O=C1/C(=C2\Nc3ccc(S(=O)(=O)O)cc3C2=O)Nc2ccc(S(=O)(=O)O)cc21` [INDIGOTINDISULFONATE]: the inhibition at 10 µg/mL in experiment [1] stood at 0%. Besides, the Ki in experiment [3] was determined as 42.1 µM. Also, in experiment [2], the inhibition at 100 µg/mL was 0%.

As for `NC(=O)CCC(NC(=O)OCC1c2ccccc2-c2ccccc21)C(=O)O` (stereo unspecified), in experiment [1], the inhibition at 10 µg/mL worked out at 0%. Moreover, in experiment [2], the inhibition at 100 µg/mL is 13.9%.

Take `O=C(O)CC(NC(=O)OCc1ccccc1)C(=O)O` (stereo unspecified): the inhibition at 10 µg/mL in experiment [1] worked out at 0%. Besides, the inhibition at 100 µg/mL in experiment [2] was 0%.

With `O=C(O)c1cc(-c2cc(C(=O)O)c3ccccc3n2)nc2ccccc12`, in experiment [1], the inhibition at 10 µg/mL turned out to be 0%. In addition, the inhibition at 100 µg/mL in experiment [2] was found to be 1.4%.

As to `O=C(O)C(Cc1ccc(O)cc1)NSc1ccccc1[N+](=O)[O-]` (stereo unspecified), the inhibition at 10 µg/mL in experiment [1] is 0%. Also, the inhibition at 100 µg/mL in experiment [2] was 0%.

On to `CC(NC(=O)OCC1c2ccccc2-c2ccccc21)C(=O)O` (stereo unspecified), for which the inhibition at 10 µg/mL in experiment [1] stood at 0%. Also, the inhibition at 100 µg/mL in experiment [2] is 12.9%.

Turning to `O=C(O)c1ccc(SSc2ccc(C(=O)O)cn2)nc1`, in experiment [1], the inhibition at 10 µg/mL came out at 6%. In experiment [3], the Ki amounted to 15.2 µM. In experiment [2], the inhibition at 100 µg/mL amounted to 12.1%.

Consider `O=C(O)c1cccc(F)c1C(=O)O`, for which the inhibition at 10 µg/mL in experiment [1] is 0%. In addition, the inhibition at 100 µg/mL in experiment [2] stood at 0%.

Take `O=C(NC(Cc1c[nH]cn1)C(=O)O)OCc1ccccc1` (stereo unspecified): the inhibition at 10 µg/mL in experiment [1] came to 0%. For the same molecule, the inhibition at 100 µg/mL in experiment [2] stood at 0%.
